What was measured:
Assay type in all cases: functional
[1] = tested on: COLO 205; assay: Cytotoxicity against human COLO205 cells assessed as cell growth at 100 nM after 48 hrs by sulforhodamine B assay; conditions: COLO 205, 48 h, read-out: Activity
[2] = tested on: T47D; assay: Cytotoxicity against human T47D cells assessed as cell growth at 10 uM after 48 hrs by sulforhodamine B assay; conditions: read-out: Activity
[3] = tested on: OVCAR-3; assay: Cytotoxicity against human OVCAR-3 cells assessed as cell growth at 100 nM after 48 hrs by sulforhodamine B assay; conditions: OVCAR-3, 48 h, read-out: Activity
[4] = tested on: NCI/ADR-RES; assay: Cytotoxicity against human NCI/ADR-RES cells assessed as cell growth at 100 nM after 48 hrs by sulforhodamine B assay; conditions: read-out: Activity
[5] = tested on: BT-549; assay: Cytotoxicity against human BT549 cells assessed as cell growth at 0.001 uM after 48 hrs by sulforhodamine B assay; conditions: BT-549, 48 h, read-out: Activity
Procedure, shortened: (§1)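 NCI-60 five-dose screen. Cells were grown in RPMI 1640 with 5% FBS and 2 mM L-glutamine, plated at 5000–40,000 cells/well and preincubated for 24 h. Time-zero plates were TCA-fixed. DMSO-solubilized drug was added at five concentrations (10-fold or ½-log serial dilutions) for 48 h at 37 °C, 5% CO2. Cells were TCA-fixed, stained with 0.4% SRB and read at 515 nm. Percent growth used time-zero, control and test absorbances.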

[6] = tested on: T47D; assay: Cytotoxicity against human T47D cells assessed as cell growth at 0.001 uM after 48 hrs by sulforhodamine B assay; conditions: read-out: Activity
[7] = tested on: PC-3; assay: Cytotoxicity against human PC3 cells assessed as cell growth at 100 nM after 48 hrs by sulforhodamine B assay; conditions: PC-3, 48 h, read-out: Activity
[8] = tested on: MDA-MB-468; assay: Cytotoxicity against human MDA-MB-468 cells assessed as cell growth at 100 nM after 48 hrs by sulforhodamine B assay; conditions: MDA-MB-468, 48 h, read-out: Activity
[9] = tested on: DU-145; assay: Cytotoxicity against human DU145 cells assessed as cell growth at 10 uM; conditions: read-out: Activity
Procedure, shortened: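 Single-dose NCI-60 screen at 10 µM. Cells were grown in RPMI 1640 with 5% FBS and 2 mM L-glutamine, then treated for 48 h at 37 °C. Protein was measured by SRB staining with absorbance at 515 nm. Percentage growth was recorded, and inhibition percentage was calculated as 100 minus growth percentage.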

[10] = tested on: HL-60(TB); assay: Cytotoxicity against human HL-60(TB) cells assessed as cell growth at 0.001 uM after 48 hrs by sulforhodamine B assay; conditions: HL-60, 48 h, read-out: Activity
Procedure, shortened: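 NCI 60-cell panel. Cells are grown in RPMI 1640 with 5% FBS and 2 mM L-glutamine, seeded at 5000–40,000 cells/well according to doubling time, and preincubated 24 h. Time-zero plates are TCA-fixed. Compound from DMSO stock is given at five 10-fold or 1/2-log concentrations for 48 h at 37 °C, 5% CO2. Suspension cells are fixed with 80% TCA (final 16%) and SRB-stained, with absorbance at 515 nm. Percent growth is derived from Tz, control and test readings.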

[11] = tested on: M14; assay: Cytotoxicity against human M14 cells assessed as cell growth at 1 uM after 48 hrs by sulforhodamine B assay; conditions: M14, 48 h, read-out: Activity
[12] = tested on: HCT-15; assay: Cytotoxicity against human HCT15 cells assessed as cell growth at 0.01 uM after 48 hrs by sulforhodamine B assay; conditions: HCT-15, 48 h, read-out: Activity
[13] = tested on: IGROV-1; assay: Cytotoxicity against human IGROV1 cells assessed as cell growth at 0.01 uM after 48 hrs by sulforhodamine B assay; conditions: IGROV-1, 48 h, read-out: Activity
[14] = tested on: A498; assay: Cytotoxicity against human A498 cells assessed as cell growth at 0.01 uM after 48 hrs by sulforhodamine B assay; conditions: A498, 48 h, read-out: Activity; procedure, shortened: as §1
[15] = tested on: CAKI-1; assay: Cytotoxicity against human Caki1 cells assessed as cell growth at 0.01 uM after 48 hrs by sulforhodamine B assay; conditions: CAKI-1, 48 h, read-out: Activity
[16] = tested on: NCI-H23; assay: Cytotoxicity against human NCI-H23 cells assessed as cell growth at 0.001 uM after 48 hrs by sulforhodamine B assay; conditions: NCI-H23, 48 h, read-out: Activity
[17] = tested on: NCI-H522; assay: Cytotoxicity against human NCI-H522 cells assessed as cell growth at 0.001 uM after 48 hrs by sulforhodamine B assay; conditions: NCI-H522, 48 h, read-out: Activity
[18] = tested on: TK-10; assay: Cytotoxicity against human TK10 cells assessed as cell growth at 0.001 uM after 48 hrs by sulforhodamine B assay; conditions: TK-10, 48 h, read-out: Activity
[19] = tested on: HOP-62; assay: Growth inhibition of human HOP62 cells after 48 hrs by sulforhodamine B assay; conditions: HOP-62, 48 h
Procedure, shortened: (§2)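 NCI 60-cell screen, five-dose mode. Cells grown in RPMI 1640 with 5% FBS and 2 mM L-glutamine and plated at 5000-40,000 cells/well according to doubling time. After 24 h preincubation, a Tz plate was TCA-fixed. Five concentrations (10-fold or 1/2 log dilutions) were applied for 48 h at 37 °C. SRB staining read at 515 nm. IC50 taken from [(Ti-Tz)/(C-Tz)]×100 = 50.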

[20] = tested on: LOX IMVI; assay: Growth inhibition of human LOXIMVI cells after 48 hrs by sulforhodamine B assay; conditions: for CC50: read-out: LC50 (the source's name); procedure, shortened: as §2
[21] = tested on: OVCAR-3; assay: Growth inhibition of human OVCAR-3 cells after 48 hrs by sulforhodamine B assay; conditions: OVCAR-3, 48 h; for CC50: read-out: LC50 (the source's name); procedure, shortened: as §2
[22] = tested on: SK-OV-3; assay: Growth inhibition of human SKOV3 cells after 48 hrs by sulforhodamine B assay; conditions: SK-OV-3, 48 h; for CC50: read-out: LC50 (the source's name); procedure, shortened: as §2
[23] = Cytotoxicity against human RPMI8266 cells assessed as cell growth at 100 nM after 48 hrs by sulforhodamine B assay; conditions: read-out: Activity
[24] = tested on: NCI-H23; assay: Cytotoxicity against human NCI-H23 cells assessed as cell growth at 100 nM after 48 hrs by sulforhodamine B assay; conditions: NCI-H23, 48 h, read-out: Activity
[25] = tested on: SK-OV-3; assay: Cytotoxicity against human SKOV3 cells assessed as cell growth at 1 uM after 48 hrs by sulforhodamine B assay; conditions: SK-OV-3, 48 h, read-out: Activity
[26] = tested on: 786-0; assay: Cytotoxicity against human 786-0 cells assessed as cell growth at 1 uM after 48 hrs by sulforhodamine B assay; conditions: 786-0, 48 h, read-out: Activity; procedure, shortened: as §1
[27] = tested on: TK-10; assay: Cytotoxicity against human TK10 cells assessed as cell growth at 1 uM after 48 hrs by sulforhodamine B assay; conditions: TK-10, 48 h, read-out: Activity
[28] = tested on: CAKI-1; assay: Cytotoxicity against human Caki1 cells assessed as cell growth at 10 uM after 48 hrs by sulforhodamine B assay; conditions: CAKI-1, 48 h, read-out: Activity
[29] = tested on: BT-549; assay: Cytotoxicity against human BT549 cells assessed as cell growth at 10 uM after 48 hrs by sulforhodamine B assay; conditions: BT-549, 48 h, read-out: Activity; procedure, shortened: as §1

Row | Compound | growth at 0.1 µM [1] | growth at 10 µM [2] | growth at 0.1 µM [3] | growth at 0.1 µM [4] | growth at 0.001 µM [5] | growth at 0.001 µM [6] | growth at 0.1 µM [7] | growth at 0.1 µM [8] | growth at 10 µM [9] | growth at 0.001 µM [10] | growth at 1 µM [11] | growth at 0.01 µM [12] | growth at 0.01 µM [13] | growth at 0.01 µM [14] | growth at 0.01 µM [15] | growth at 0.001 µM [16] | growth at 0.001 µM [17] | growth at 0.001 µM [18] | GI50 [19] | LC50 (50% lethal concentration) [19] | also measured
1 | COc1cc(C)cc(-c2nn(CC#N)cc2-c2ccc(-c3cccc(C(C)=O)c3)nc2)c1 | 88% | -29% | 66% | 59% | 99% | 88% | 85% | 9% | 39% | 94% | -53% | 100% | 92% | 60% | 96% | 94% | 85% | 99% | 3.07 µM | > 100 µM | TGI [19]: 36.9 µM; GI50 [20]: 3.52 µM; TGI [20]: > 100 µM; CC50 [20]: > 100 µM; GI50 [21]: 1.34 µM; TGI [21]: 3.3 µM; CC50 [21]: 8.13 µM; GI50 [22]: 3.13 µM; TGI [22]: 9.1 µM; CC50 [22]: > 100 µM; growth at 0.1 µM [23]: 96%; growth at 0.1 µM [24]: 88%; growth at 1 µM [25]: -4%; growth at 1 µM [26]: 15%; growth at 1 µM [27]: 2%; growth at 10 µM [28]: -18%; growth at 10 µM [29]: -24%
2 | COc1cc(C)cc(-c2nn(CC#N)cc2-c2ccnc(-c3ccc(N(C)C)cc3)c2)c1 | -15% | -32% | -51% | -22% | 105% | 102% | 14% | -18% | 2.87% | 97% | -7% | 92% | 101% | 88% | 92% | 93% | 77% | 109% | 0.39 µM | > 100 µM | TGI [19]: 18.7 µM; GI50 [20]: 0.681 µM; TGI [20]: 14.8 µM; CC50 [20]: > 100 µM; GI50 [21]: 0.204 µM; TGI [21]: 0.448 µM; GI50 [22]: 0.304 µM; TGI [22]: 0.882 µM; CC50 [22]: > 100 µM; growth at 0.1 µM [23]: 57%; growth at 0.1 µM [24]: 31%; growth at 1 µM [25]: -24%; growth at 1 µM [26]: -8%; growth at 1 µM [27]: 29%; growth at 10 µM [28]: -11%; growth at 10 µM [29]: -30%
3 | COc1cc(C)cc(-c2c(-c3ccnc(-c4ccc(C(C)=O)cc4)c3)cnn2CC#N)c1 | 102% | -12% | 92% | 83% | 96% | 93% | 83% | 68% | 103% | 101% | -19% | 95% | 94% | 77% | 97% | 94% | 86% | 103% | 3.35 µM | > 100 µM | TGI [19]: > 100 µM; GI50 [20]: 3.39 µM; TGI [20]: > 100 µM; CC50 [20]: > 100 µM; GI50 [21]: 2.61 µM; TGI [21]: 8.05 µM; CC50 [21]: > 100 µM; GI50 [22]: 4.22 µM; TGI [22]: > 100 µM; CC50 [22]: > 100 µM; growth at 0.1 µM [23]: 88%; growth at 0.1 µM [24]: 95%; growth at 1 µM [25]: 19%; growth at 1 µM [26]: 10%; growth at 1 µM [27]: 43%; growth at 10 µM [28]: 25%; growth at 10 µM [29]: 24%
4 | COc1cc(C)cc(-c2c(-c3ccnc(-c4ccc(N(C)C)cc4)c3)cnn2CC#N)c1 | 7% | 6% | -20% | 2% | 93% | 90% | 11% | -50% | 3.17% | 82% | -9% | 12% | -3% | 40% | -6% | 86% | 96% | 99% | 0.263 µM | > 100 µM | TGI [19]: > 100 µM; GI50 [20]: 0.0668 µM; TGI [20]: > 100 µM; CC50 [20]: > 100 µM; GI50 [21]: 0.03 µM; CC50 [21]: > 100 µM; GI50 [22]: 0.504 µM; TGI [22]: > 100 µM; CC50 [22]: > 100 µM; growth at 0.1 µM [23]: 13%; growth at 0.1 µM [24]: 28%; growth at 1 µM [25]: 36%; growth at 1 µM [26]: 2%; growth at 1 µM [27]: 31%; growth at 10 µM [28]: -25%; growth at 10 µM [29]: -25%
5 | Cc1cc(O)cc(-c2nn(CC#N)cc2-c2ccnc(-c3ccc(N(C)C)cc3)c2)c1 | 94% | -44% | 85% | 91% | 96% | 93% | 94% | 77% | 80.3% | 100% | -39% | 92% | 94% | 80% | 102% | 94% | 87% | 105% | 2.82 µM | > 100 µM | TGI [19]: 23.4 µM; GI50 [20]: 5.13 µM; TGI [20]: 17.8 µM; CC50 [20]: 47.7 µM; GI50 [21]: 1.91 µM; TGI [21]: 4.78 µM; CC50 [21]: 21.2 µM; GI50 [22]: 2.85 µM; TGI [22]: 8.03 µM; CC50 [22]: > 100 µM; growth at 0.1 µM [23]: 96%; growth at 0.1 µM [24]: 98%; growth at 1 µM [25]: -11%; growth at 1 µM [26]: 14%; growth at 1 µM [27]: 44%; growth at 10 µM [28]: -31%; growth at 10 µM [29]: -43%
